Results collected from several papers.
Sample: plasma

`COc1ccc2c(c1)CN(C(=O)CCN1CCC(Cc3ccccc3)CC1)CC[S@@+]2[O-]` gave an AUC(0-t) of 2410 ng·h/mL (male human; intravenous, 0.4 mg/kg, healthy volunteers).
`CC(=O)N(C)[C@H]1CCN(C(=O)c2cnc3c(c2)C[C@](C)(c2ccc(F)cc2)N3)C1` gave an AUC(0-t) of 3.42 µM·h (male human; oral, 30 mg, multiple doses, once daily).
The AUC(0-t) of `C=CC(=O)NC1CCN(c2ncc3ncnc(Nc4ccc(Oc5ccc6c(c5)ncn6C)c(C)c4)c3n2)CC1` is reported as 0.00262 µM·h (male human; intravenous, 100 µg, healthy volunteers).
`C[C@@H](Oc1ccc(S(C)(=O)=O)cc1C(=O)N1C[C@@H]2C[C@]2(c2cc(C(F)(F)F)on2)C1)C(F)(F)F` has an AUC(0-t) of 1.61 µM·h (human; oral, 10 mg, single dose, fasted).
With `CC(C)n1c(C2CCNCC2)nc2c([N+](=O)[O-])c(Br)c(Br)cc21` the AUC(0-t) was 451 ng·h/mL (human; oral, 50 mg, patients).
For `CC(=O)O[C@H]1C(=O)[C@@]2(C)[C@H]([C@H](OC(=O)c3ccccc3)[C@]3(O)C[C@H](OC(=O)[C@H](O)[C@@H](NC(=O)c4ccccc4)c4ccccc4)C(C)=C1C3(C)C)[C@]1(OC(C)=O)CO[C@@H]1C[C@@H]2O`, the AUC(0-t) was 3.25 µM·h (human; intravenous, 80 mg/m²).
`OC[C@H]1O[C@@H](c2cc(Cc3ccc(C4CC4)cc3)c(Cl)c3c2CCO3)[C@H](O)[C@@H](O)[C@@H]1O` has an AUC(0-t) of 24.6 ng·h/mL (human; oral, 0.3 mg, single dose, fed).
With `CC1(C)CC[C@]2(NC(=O)C(C)(F)F)CC[C@]3(C)[C@H](C(=O)C=C4[C@@]5(C)C=C(C#N)C(=O)C(C)(C)[C@@H]5CC[C@]43C)[C@@H]2C1` the AUC(0-t) was 1730 ng·h/mL (human; oral, 150 mg, single dose).
`COc1ccc(-c2c(Nc3ccccn3)[nH]c3c(C4=CCCCC4)c(-c4ccccc4)nn3c2=O)cc1` has an AUC(0-t) of 33400 ng·h/mL (human; oral, 50 mg once daily, multiple doses, steady state, patients).
